This is an account of results in ChEMBL document CHEMBL3124907.

In assay [1] the target is T1, 5-hydroxytryptamine receptor 2C (Homo sapiens) (UniProt P28335).
T1 sequence (whole entry): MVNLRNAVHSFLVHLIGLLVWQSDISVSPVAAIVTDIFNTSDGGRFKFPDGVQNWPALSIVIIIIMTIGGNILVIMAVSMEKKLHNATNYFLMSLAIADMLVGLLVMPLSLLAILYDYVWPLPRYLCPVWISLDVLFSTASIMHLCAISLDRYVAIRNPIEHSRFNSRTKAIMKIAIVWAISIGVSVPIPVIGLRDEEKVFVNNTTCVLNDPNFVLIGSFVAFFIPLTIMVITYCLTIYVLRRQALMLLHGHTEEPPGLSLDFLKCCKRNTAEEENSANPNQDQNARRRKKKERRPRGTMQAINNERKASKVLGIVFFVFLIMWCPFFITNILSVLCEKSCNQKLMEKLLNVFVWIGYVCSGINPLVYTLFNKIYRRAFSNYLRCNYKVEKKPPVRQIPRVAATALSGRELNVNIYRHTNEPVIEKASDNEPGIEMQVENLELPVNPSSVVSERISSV
Description: Inhibition of 5-HT2C receptor (unknown origin) at 10 uM by radioligand binding assay relative to control.

The target of assay [2] is 5-hydroxytryptamine receptor 2B (Homo sapiens) (UniProt P41595). Description: Inhibition of 5-HT2B receptor (unknown origin) at 10 uM by radioligand binding assay relative to control.
Assay [3] concerns the target 5-hydroxytryptamine receptor 2A (Homo sapiens) (UniProt P28223). Description: Inhibition of 5-HT2A receptor (unknown origin) at 10 uM by radioligand binding assay relative to control.
The target of assay [4] is 5-hydroxytryptamine receptor 2B (Homo sapiens) (UniProt P41595). Description: Agonist activity at 5-HT2B receptor (unknown origin) expressed in Flp-In HEK cells assessed as stimulation of calcium mobilization at 10 uM relative to 5-HT. It is filed as functional, cell-based. The settings on record: HEK293. In a few lines:
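Agonist-mode calcium mobilization in Flp-In HEK cells expressing 5-HT2B, with test compound at 10 µM. Response expressed as percent of the maximal 5-HT response.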

Assay [5] deals with Translocator protein (Homo sapiens) (UniProt P30536). Description: Inhibition of PBR (unknown origin) at 10 uM by radioligand binding assay relative to control.
Assay [6] addresses Muscarinic acetylcholine receptor M5 (Homo sapiens) (UniProt P08912). The assay is described as follows: Inhibition of muscarinic M5 receptor (unknown origin) at 10 uM by radioligand binding assay relative to control.
Assay [7] addresses Glutamate [NMDA] receptor (Homo sapiens) (UniProt Q05586+Q12879+Q13224+O15399+O60391+Q14957+Q8TCU5). Description: Inhibition of NMDA receptor (unknown origin) at 10 uM by radioligand binding assay relative to control.
Assay [8] deals with Muscarinic acetylcholine receptor M2 (Homo sapiens) (UniProt P08172). The assay is described as follows: Inhibition of muscarinic M2 receptor (unknown origin) at 10 uM by radioligand binding assay relative to control.
In assay [9] the target is Sodium-dependent noradrenaline transporter (Homo sapiens) (UniProt P23975). The assay is described as follows: Inhibition of NET (unknown origin) at 10 uM by radioligand binding assay relative to control.
The species entered for another assay is Rattus norvegicus. The assay is described as follows: Inhibition of benzodiazepine receptor in rat brain at 10 uM by radioligand binding assay relative to control. It is filed as tissue-based.
The target of assay [10] is Beta-2 adrenergic receptor (Homo sapiens) (UniProt P07550). The assay is described as follows: Inhibition of beta-2 adrenergic receptor (unknown origin) at 10 uM by radioligand binding assay relative to control.
Assay [11] addresses Alpha-2C adrenergic receptor (Homo sapiens) (UniProt P18825). The assay is described as follows: Inhibition of alpha2C adrenergic receptor (unknown origin) at 10 uM by radioligand binding assay relative to control.
In assay [12] the target is Alpha-2A adrenergic receptor (Homo sapiens) (UniProt P08913). Description: Inhibition of alpha2A adrenergic receptor (unknown origin) at 10 uM by radioligand binding assay relative to control.
The target of assay [13] is Alpha-1D adrenergic receptor (Homo sapiens) (UniProt P25100). The assay is described as follows: Inhibition of alpha1D adrenergic receptor (unknown origin) at 10 uM by radioligand binding assay relative to control.
For assay [14], the target named is Alpha-1B adrenergic receptor (Homo sapiens) (UniProt P35368). The assay is described as follows: Inhibition of alpha1B adrenergic receptor (unknown origin) at 10 uM by radioligand binding assay relative to control.
Assay [15] has as its target Alpha-1A adrenergic receptor (Homo sapiens) (UniProt P35348). Description: Inhibition of alpha1A adrenergic receptor (unknown origin) at 10 uM by radioligand binding assay relative to control.
The species entered for a further assay is Homo sapiens. Description: Inhibition of sigma-2 receptor (unknown origin) at 10 uM by radioligand binding assay relative to control.
Assay [16] deals with Histamine H3 receptor (Homo sapiens) (UniProt Q9Y5N1). The assay is described as follows: Inhibition of histamine H3 receptor (unknown origin) at 10 uM by radioligand binding assay relative to control.
Assay [17] concerns the target Histamine H1 receptor (Homo sapiens) (UniProt P35367). Description: Inhibition of histamine H1 receptor (unknown origin) at 10 uM by radioligand binding assay relative to control.
Assay [18] concerns the target D(1B) dopamine receptor (Homo sapiens) (UniProt P21918). The assay is described as follows: Inhibition of dopamine D5 receptor (unknown origin) at 10 uM by radioligand binding assay relative to control.
Assay [19] deals with D(1A) dopamine receptor (Homo sapiens) (UniProt P21728). The assay is described as follows: Inhibition of dopamine D1 receptor (unknown origin) at 10 uM by radioligand binding assay relative to control.
The target of assay [20] is Sodium-dependent serotonin transporter (Homo sapiens) (UniProt P31645). Description: Inhibition of SERT (unknown origin) at 10 uM by radioligand binding assay relative to control.
In assay [21] the target is 5-hydroxytryptamine receptor 7 (Homo sapiens) (UniProt P34969). The assay is described as follows: Inhibition of 5-HT7 receptor (unknown origin) at 10 uM by radioligand binding assay relative to control.
The target of assay [22] is 5-hydroxytryptamine receptor 6 (Homo sapiens) (UniProt P50406). Description: Inhibition of 5-HT6 receptor (unknown origin) at 10 uM by radioligand binding assay relative to control.
For assay [23], the target named is 5-hydroxytryptamine receptor 3A (Homo sapiens) (UniProt P46098). The assay is described as follows: Inhibition of 5-HT3 receptor (unknown origin) at 10 uM by radioligand binding assay relative to control.
Assay [24] addresses 5-hydroxytryptamine receptor 1D (Homo sapiens) (UniProt P28221). Description: Inhibition of 5-HT1D receptor (unknown origin) at 10 uM by radioligand binding assay relative to control.
Assay [25] concerns the target 5-hydroxytryptamine receptor 1B (Homo sapiens) (UniProt P28222). The assay is described as follows: Inhibition of 5-HT1B receptor (unknown origin) at 10 uM by radioligand binding assay relative to control.
The target of assay [26] is 5-hydroxytryptamine receptor 1A (Homo sapiens) (UniProt P08908). The assay is described as follows: Inhibition of 5-HT1A receptor (unknown origin) at 10 uM by radioligand binding assay relative to control.
Sequence of 5-hydroxytryptamine receptor 1A (Homo sapiens) (P08908 whole entry): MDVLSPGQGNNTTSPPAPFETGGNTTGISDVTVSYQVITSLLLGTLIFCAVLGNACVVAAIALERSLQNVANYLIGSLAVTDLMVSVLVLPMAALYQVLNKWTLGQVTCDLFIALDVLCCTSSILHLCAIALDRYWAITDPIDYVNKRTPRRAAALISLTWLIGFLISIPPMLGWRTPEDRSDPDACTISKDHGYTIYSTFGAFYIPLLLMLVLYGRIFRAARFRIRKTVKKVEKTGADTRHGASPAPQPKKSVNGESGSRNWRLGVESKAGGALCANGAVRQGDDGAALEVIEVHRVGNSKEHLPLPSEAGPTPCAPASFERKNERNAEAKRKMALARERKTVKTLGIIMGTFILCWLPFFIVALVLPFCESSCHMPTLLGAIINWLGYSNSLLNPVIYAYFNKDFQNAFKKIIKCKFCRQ

Sequence of 5-hydroxytryptamine receptor 2B (Homo sapiens) (P41595 whole entry): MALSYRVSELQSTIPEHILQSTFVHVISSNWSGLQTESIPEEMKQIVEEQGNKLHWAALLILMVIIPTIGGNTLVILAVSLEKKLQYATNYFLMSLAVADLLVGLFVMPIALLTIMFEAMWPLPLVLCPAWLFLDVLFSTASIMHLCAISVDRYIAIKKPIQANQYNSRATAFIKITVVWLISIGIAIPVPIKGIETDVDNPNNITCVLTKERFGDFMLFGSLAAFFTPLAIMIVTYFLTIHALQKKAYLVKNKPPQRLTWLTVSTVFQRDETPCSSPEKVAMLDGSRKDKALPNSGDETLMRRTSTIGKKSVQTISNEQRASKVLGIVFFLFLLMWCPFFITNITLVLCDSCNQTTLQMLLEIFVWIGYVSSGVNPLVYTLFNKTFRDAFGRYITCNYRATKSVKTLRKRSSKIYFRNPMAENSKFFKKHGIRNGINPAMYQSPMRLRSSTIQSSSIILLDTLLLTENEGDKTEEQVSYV
Sequence of 5-hydroxytryptamine receptor 2A (Homo sapiens) (P28223 whole entry): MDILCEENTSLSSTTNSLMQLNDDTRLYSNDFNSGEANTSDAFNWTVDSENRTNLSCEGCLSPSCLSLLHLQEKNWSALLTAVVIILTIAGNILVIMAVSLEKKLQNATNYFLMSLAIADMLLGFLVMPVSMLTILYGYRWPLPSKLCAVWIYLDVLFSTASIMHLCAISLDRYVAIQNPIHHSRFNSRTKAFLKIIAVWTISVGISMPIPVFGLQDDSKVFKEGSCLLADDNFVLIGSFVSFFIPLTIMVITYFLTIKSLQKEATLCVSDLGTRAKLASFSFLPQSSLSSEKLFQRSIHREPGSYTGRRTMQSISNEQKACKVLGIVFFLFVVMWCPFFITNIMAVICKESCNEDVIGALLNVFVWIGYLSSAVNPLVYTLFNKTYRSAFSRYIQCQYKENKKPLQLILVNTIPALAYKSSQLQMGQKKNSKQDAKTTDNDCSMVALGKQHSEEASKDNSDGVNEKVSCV
Sequence of Sodium-dependent serotonin transporter (Homo sapiens) (P31645 whole entry, looked up): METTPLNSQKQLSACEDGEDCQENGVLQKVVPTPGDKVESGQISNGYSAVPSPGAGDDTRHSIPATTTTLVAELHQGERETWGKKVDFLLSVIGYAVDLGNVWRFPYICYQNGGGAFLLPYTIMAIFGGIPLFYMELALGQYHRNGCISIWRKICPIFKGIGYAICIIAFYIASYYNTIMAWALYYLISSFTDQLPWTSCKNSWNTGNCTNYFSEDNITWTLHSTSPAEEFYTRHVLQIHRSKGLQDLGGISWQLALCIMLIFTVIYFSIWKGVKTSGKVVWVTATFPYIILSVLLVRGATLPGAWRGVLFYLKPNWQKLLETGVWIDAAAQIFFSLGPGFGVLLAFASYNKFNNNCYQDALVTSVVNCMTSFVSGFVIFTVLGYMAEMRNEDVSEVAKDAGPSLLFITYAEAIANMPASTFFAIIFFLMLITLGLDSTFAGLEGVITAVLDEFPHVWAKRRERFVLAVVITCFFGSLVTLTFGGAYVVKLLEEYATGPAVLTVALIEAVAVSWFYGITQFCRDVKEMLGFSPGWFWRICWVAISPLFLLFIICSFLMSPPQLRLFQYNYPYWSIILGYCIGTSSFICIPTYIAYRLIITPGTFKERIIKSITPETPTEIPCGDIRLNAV
Sequence of Alpha-1D adrenergic receptor (Homo sapiens) (P25100 whole entry): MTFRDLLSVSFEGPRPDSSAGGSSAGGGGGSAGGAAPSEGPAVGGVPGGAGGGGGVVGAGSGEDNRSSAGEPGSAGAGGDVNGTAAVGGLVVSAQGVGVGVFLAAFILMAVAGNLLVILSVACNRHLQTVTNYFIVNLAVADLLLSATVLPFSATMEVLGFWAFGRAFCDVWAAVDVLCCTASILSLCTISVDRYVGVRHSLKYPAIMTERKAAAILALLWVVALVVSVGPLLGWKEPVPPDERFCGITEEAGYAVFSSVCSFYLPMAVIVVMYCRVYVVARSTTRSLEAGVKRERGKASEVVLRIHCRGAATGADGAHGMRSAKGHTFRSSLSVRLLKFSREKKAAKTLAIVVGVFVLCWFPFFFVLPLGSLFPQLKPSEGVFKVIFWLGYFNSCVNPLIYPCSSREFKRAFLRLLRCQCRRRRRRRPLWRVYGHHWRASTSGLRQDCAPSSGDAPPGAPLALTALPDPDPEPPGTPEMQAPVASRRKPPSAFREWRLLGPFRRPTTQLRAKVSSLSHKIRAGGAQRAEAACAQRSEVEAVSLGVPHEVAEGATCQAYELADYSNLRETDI
Sequence of Histamine H1 receptor (Homo sapiens) (P35367 whole entry): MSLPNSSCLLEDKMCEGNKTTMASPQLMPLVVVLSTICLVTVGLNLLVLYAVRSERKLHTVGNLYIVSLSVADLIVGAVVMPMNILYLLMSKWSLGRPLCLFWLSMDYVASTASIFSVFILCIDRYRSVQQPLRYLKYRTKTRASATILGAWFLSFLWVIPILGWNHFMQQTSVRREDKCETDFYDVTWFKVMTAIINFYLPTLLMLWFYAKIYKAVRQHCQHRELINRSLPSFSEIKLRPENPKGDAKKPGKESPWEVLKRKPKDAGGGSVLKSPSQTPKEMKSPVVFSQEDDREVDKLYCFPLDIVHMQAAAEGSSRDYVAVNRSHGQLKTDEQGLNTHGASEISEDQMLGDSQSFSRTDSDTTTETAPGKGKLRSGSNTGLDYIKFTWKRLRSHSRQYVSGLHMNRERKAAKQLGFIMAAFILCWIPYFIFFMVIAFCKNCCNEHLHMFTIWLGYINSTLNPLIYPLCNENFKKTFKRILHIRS
Sequence of Muscarinic acetylcholine receptor M5 (Homo sapiens) (P08912 whole entry): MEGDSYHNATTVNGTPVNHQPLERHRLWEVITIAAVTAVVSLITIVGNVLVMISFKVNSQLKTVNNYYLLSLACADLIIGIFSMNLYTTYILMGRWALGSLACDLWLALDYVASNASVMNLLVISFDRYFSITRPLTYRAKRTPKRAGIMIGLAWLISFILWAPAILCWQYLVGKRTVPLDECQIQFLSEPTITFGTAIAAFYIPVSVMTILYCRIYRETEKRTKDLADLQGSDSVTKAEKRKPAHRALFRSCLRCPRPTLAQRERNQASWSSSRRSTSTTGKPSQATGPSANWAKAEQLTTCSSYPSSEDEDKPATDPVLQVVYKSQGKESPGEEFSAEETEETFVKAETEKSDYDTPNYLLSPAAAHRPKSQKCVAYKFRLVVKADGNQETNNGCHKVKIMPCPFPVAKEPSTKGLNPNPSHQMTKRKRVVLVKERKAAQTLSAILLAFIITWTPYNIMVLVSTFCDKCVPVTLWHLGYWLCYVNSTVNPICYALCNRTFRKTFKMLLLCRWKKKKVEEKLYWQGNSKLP
Sequence of 5-hydroxytryptamine receptor 1B (Homo sapiens) (P28222 whole entry): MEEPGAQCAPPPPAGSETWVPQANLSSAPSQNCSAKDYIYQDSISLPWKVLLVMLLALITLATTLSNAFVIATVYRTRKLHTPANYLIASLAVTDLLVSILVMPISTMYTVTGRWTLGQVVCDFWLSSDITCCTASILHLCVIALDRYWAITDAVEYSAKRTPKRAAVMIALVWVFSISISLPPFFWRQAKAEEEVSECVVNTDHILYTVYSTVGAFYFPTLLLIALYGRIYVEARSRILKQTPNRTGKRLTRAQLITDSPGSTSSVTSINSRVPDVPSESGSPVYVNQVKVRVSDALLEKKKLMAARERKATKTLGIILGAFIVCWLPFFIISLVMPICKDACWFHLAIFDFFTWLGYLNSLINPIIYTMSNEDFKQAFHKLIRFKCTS
Sequence of Alpha-2A adrenergic receptor (Homo sapiens) (P08913 whole entry): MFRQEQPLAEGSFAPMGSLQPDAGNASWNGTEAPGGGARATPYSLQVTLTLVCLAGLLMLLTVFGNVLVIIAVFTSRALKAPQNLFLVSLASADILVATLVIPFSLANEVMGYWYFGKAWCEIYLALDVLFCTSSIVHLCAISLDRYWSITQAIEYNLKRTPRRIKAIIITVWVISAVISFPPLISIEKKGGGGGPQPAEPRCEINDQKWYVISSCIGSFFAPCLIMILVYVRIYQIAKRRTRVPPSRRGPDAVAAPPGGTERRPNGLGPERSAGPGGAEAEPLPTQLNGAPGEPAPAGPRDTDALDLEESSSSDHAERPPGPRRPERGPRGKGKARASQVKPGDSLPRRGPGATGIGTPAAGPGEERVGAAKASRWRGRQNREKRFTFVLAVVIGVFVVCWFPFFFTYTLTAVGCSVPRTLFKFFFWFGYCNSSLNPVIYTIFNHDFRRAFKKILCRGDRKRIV
Sequence of 5-hydroxytryptamine receptor 6 (Homo sapiens) (P50406 whole entry): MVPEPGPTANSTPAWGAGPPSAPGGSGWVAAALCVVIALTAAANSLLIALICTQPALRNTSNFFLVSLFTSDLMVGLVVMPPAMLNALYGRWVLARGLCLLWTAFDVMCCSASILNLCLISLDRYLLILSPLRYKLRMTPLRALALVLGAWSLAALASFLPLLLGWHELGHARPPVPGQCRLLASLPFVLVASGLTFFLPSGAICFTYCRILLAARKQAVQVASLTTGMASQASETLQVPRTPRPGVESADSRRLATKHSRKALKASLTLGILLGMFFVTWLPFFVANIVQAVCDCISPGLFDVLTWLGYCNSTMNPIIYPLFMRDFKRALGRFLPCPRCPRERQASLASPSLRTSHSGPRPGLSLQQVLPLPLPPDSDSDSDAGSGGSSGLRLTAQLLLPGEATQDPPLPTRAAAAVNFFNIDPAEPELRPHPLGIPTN

With `O=c1cc(CCCc2ccccc2)oc2cccc(O)c12`, the inhibition amounted to 7.9% in assay [1], 70.4% in assay [2] and 5.4% in [3].
For `O=c1cc(COc2ccccc2)oc2cccc(O)c12`, the values for the inhibition in assay [1], in assay [2] and in assay [3] were 7.8%, 50% and 0.2%, respectively.
Take `O=c1cc(CCc2cccs2)oc2cccc(O)c12`: the inhibition in assay [1] was determined as 19.6%; in assay [2] it was 74.8%; in assay [3] it was 1.4%.
For the compound `O=c1cc(CCc2ccccc2)oc2cccc(O)c12`, the Activity in assay [4] was 0.6%. The inhibition in assay [5] is 2.8%; in [6], 19.3%; in assay [7], 17.4%; in assay [8], 1.8%; in assay [9], 34.6%; in the assay listed under Rattus norvegicus it was 0.1%. Further, the inhibition in assay [10] came out at 1.4%; in [11] it was 32.7%; in assay [12] it was 22.2%; in assay [13], 2.1%; in assay [14] it was 2.9%; in assay [15], 16.9%. In addition, the inhibition is 36.8% in the assay listed under Homo sapiens; 15.9% in assay [16]; 13% in assay [17]; 0.4% in assay [18]; 24.7% in assay [19]; 28.9% in assay [20]. Besides, the inhibition in assay [21] is 35.9%; in assay [22] it was 5.8%; in assay [23], 61.7%; in [24] it was 4.3%; in assay [25], 3.7%; in assay [26], 5.4%.
Regarding `O=c1cc(Cc2ccccc2)oc2cccc(O)c12`, the inhibition in assay [1] amounted to 24.8%; in assay [2], 30.6%; in assay [3], 1.4%.
As for `O=c1cc(CCCCc2ccccc2)oc2cccc(O)c12`, the inhibition in assay [1] is 14.7%; in [2], 45.2%; in [3], 5.7%.
With `O=c1cc(Cc2cccs2)oc2cccc(O)c12`, the inhibition in assay [1] was 23.5%; in assay [2], 31.5%; in assay [3] it was -4.5%.
